Test results taken from ChEMBL document CHEMBL1155366, “Synthesis of novel ageladine A analogs showing more potent matrix metalloproteinase (MMP)-12 inhibitory activity than the natural product” (Bioorg Med Chem Lett, 2009).

molecular target: Macrophage metalloelastase (Homo sapiens, UniProt P39900); assay: Inhibition of human MMP12 catalytic domain
How it was run: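 Human MMP-12 catalytic domain (residues 84-255) in 50 mM Tris pH 7.5, 0.05% Brij-35, 10 mM CaCl₂, 1 mM DTNB. Preincubated with inhibitor in DMSO for 20 min at RT. The chromogenic thiopeptolide substrate (1 mM stock) was then added and the mix incubated 30–80 min at 37 °C. Reaction stopped with 0.2 M EDTA (pH 8.0); color read at 405 nm.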

Macrophage metalloelastase, sequence (P39900 whole entry, the tested form may be a part): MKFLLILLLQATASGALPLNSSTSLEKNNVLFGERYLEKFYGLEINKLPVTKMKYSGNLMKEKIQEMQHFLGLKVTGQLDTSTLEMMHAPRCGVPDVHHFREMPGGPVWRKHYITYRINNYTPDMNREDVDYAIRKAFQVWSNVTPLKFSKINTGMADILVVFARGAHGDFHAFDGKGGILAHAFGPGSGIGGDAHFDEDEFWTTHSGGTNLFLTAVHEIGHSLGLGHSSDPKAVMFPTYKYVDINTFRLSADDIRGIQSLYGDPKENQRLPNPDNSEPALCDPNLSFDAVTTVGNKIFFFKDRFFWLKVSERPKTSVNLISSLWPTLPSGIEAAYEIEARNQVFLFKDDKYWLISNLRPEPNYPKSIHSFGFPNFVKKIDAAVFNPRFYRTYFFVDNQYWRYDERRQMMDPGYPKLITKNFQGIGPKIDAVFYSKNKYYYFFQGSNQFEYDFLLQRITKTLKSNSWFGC

Row | IC50 [µM] | SMILES
1 | > 100 | Nc1nc2c(-c3[nH]c(Br)c(Br)c3CCc3ccccc3)nccc2[nH]1
2 | > 100 | Nc1nc2c(-c3cc(Br)c(-c4ccccc4)[nH]3)nccc2[nH]1
3 | 18.7 | Nc1nc2c(-c3cc(-c4ccccc4)c(Br)[nH]3)nccc2[nH]1
4 | > 100 | Nc1nc2c(-c3cc(CCCc4ccccc4)c(Br)[nH]3)nccc2[nH]1
5 | > 100 | Nc1nc2c(-c3cc(Cc4ccccc4)c(Br)[nH]3)nccc2[nH]1
6 | 2.99 | Nc1nc2c(-c3[nH]c(Br)c(CCc4ccccc4)c3Br)nccc2[nH]1
7 | 5.02 | Cc1c(Br)[nH]c(-c2nccc3[nH]c(N)nc23)c1Br
8 | > 100 | Nc1nc2c(-c3cc(Br)c(-c4ccc(-c5ccccc5)cc4)[nH]3)nccc2[nH]1
9 | > 100 | Nc1nc2c(-c3ccc(Br)[nH]3)nccc2[nH]1
10 | > 100 | Nc1nc2c(-c3[nH]c(Br)c(CCCc4ccccc4)c3Br)nccc2[nH]1
11 | > 100 | Cc1[nH]c(-c2nccc3[nH]c(N)nc23)cc1Br
12 | 2.02 | Nc1nc2c(-c3cc(Br)c(Cl)[nH]3)nccc2[nH]1
13 | > 100 | Nc1nc2c(-c3[nH]c(Br)c(CCc4ccccc4C(F)(F)F)c3Br)nccc2[nH]1
14 | > 100 | Nc1nc2c(-c3cc(Br)c[nH]3)nccc2[nH]1
15 | > 100 | Nc1nc2c(-c3[nH]c(Br)c(Cc4ccccc4)c3Br)nccc2[nH]1
16 | > 100 | Nc1nc2c(-c3cc(Br)c(-c4cccc(-c5ccccc5)c4)[nH]3)nccc2[nH]1
17 | 10.2 | Nc1nc2c(-c3cc(CCc4ccccc4)c(Br)[nH]3)nccc2[nH]1
18 | 1.24 | Nc1nc2c(-c3[nH]c(Br)c(Br)c3Br)nccc2[nH]1
19 | > 100 | Nc1nc2c(-c3[nH]c(Br)c(CCc4cccc(C(F)(F)F)c4)c3Br)nccc2[nH]1
20 | > 100 | Nc1nc2c(-c3[nH]c(Br)c(CCc4ccc(C(F)(F)F)cc4)c3Br)nccc2[nH]1
21 | > 100 | Cc1[nH]c(-c2nccc3[nH]c(N)nc23)c(Br)c1Br
22 | 5.02 | Nc1nc2c(-c3cc(Cl)c(Cl)[nH]3)nccc2[nH]1
23 | > 100 | Cc1cc(-c2nccc3[nH]c(N)nc23)[nH]c1Br
